The test system of one experiment is Plasmodium falciparum. As to the kind of experiment: Antimalarial activity against Plasmodium falciparum. It counts as functional, organism-based.
The next experiment has as its system BC1. As to the kind of experiment: Cytotoxicity against human BC1 cells. It counts as functional, cell-based.
The test system of another experiment is KB. As to the kind of experiment: Cytotoxicity against human KB cells. The format is functional, cell-based.
The test system of a further experiment is NCI-H187. As to the kind of experiment: Cytotoxicity against human NCI-H187 cells. It counts as functional, cell-based.
The test system of a further experiment is Candida albicans. As to the kind of experiment: Antifungal activity against Candida albicans. The format is functional, organism-based.
For experiment [1], the system named is Mycobacterium tuberculosis. As to the kind of experiment: Antimycobacterial activity against Mycobacterium tuberculosis H37Ra by microplate alamar blue assay. It counts as functional. The method, boiled down: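 Whole-cell microplate Alamar Blue test of M. tuberculosis H37Ra, read out as MIC in µg/mL. Isoniazid and kanamycin sulfate served as reference drugs.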
(The colour change of resazurin is a common sign of viable cells or microbes.)

≈ marks a conversion by molar mass, not a printed value. Calls of active or inactive are those of the source. The rule behind the calls is not given here.

Usually MIC stands for the lowest concentration found to suppress growth. A low value points to greater potency.

As to `C=CCCCCCCC#CCCCCCCCCCC[C@@H]1C[C@@H](CO)OC1=O`, the result with Plasmodium falciparum, with BC1, with KB, with NCI-H187 and in the experiment with Candida albicans was inactive.
In turn, `CCCC/C=C/C#CC#CCCCCCCCCCC[C@H]1C[C@@H](CO)OC1=O` [DEBILISONE C] showed an MIC in experiment [1] of 12.5 µg/mL (≈ 32.3 µM). Besides, the outcome with Plasmodium falciparum, in the experiment on BC1, with KB, with NCI-H187 and with Candida albicans was inactive.
In turn, `CCCCC[C@H](O)C#CC#CCCCCCCCCCC[C@H]1C[C@@H](CO)OC1=O` [DEBILISONE B] came in with an MIC in experiment [1] of 25 µg/mL (≈ 61.8 µM). Also, the outcome with Plasmodium falciparum, with BC1, in the experiment with KB, in the experiment with NCI-H187 and in the experiment with Candida albicans was inactive.
`C=CCC/C=C\C#CC#CCCCCCCCCCC[C@H]1C[C@@H](CO)OC1=O`: the outcome in the experiment on Plasmodium falciparum, in the experiment with BC1, in the experiment on KB, in the experiment with NCI-H187 and with Candida albicans was inactive.
Regarding `CCCCCCC#CC#CCCCCCCCCCC[C@H]1C[C@@H](CO)OC1=O`, the result in the experiment on Plasmodium falciparum, in the experiment on BC1, in the experiment on KB, in the experiment on NCI-H187 and with Candida albicans was inactive.
In turn, `C=CCC/C=C/C#CC#CCCCCCCCCCC[C@H]1C[C@@H](CO)OC1=O` [DEBILISONE E] came in with an MIC in experiment [1] of 25 µg/mL (≈ 65 µM). The result with Plasmodium falciparum, with BC1, in the experiment on KB, with NCI-H187 and with Candida albicans was inactive.
Regarding `CCCC/C=C\C#CC#CCCCCCCCCCCCC[C@H]1C[C@@H](CO)OC1=O`, the outcome with Plasmodium falciparum, in the experiment with BC1, in the experiment with KB, with NCI-H187 and with Candida albicans was inactive.
Consider `C=CCCCCCCC#CCCCC[C@@H]1C[C@@H](CO)OC1=O`, for which the result in the experiment on Plasmodium falciparum, in the experiment on BC1, in the experiment with KB, with NCI-H187 and in the experiment on Candida albicans was inactive.
